Source: ChEMBL document CHEMBL1909525, “Synthesis and anticonvulsant activity of novel 2,6-diketopiperazine derivatives. Part 1: perhydropyrrole[1,2-a]pyrazines” (Eur J Med Chem, 2011)
Active and inactive are the calls of the source. No cut-off for these calls is given here.

Experiments:
Mus musculus [1] = test: Neurotoxicity in albino Carworth Farms No.1 mouse assessed as motor impairment at 30 mg/kg, ip after 0.5 hrs by rotarod test; format: toxicity, organism-based; design: dose 30 mg/kg, route intraperitoneal; conditions: in vivo
In short: (§1)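 Rotorod neurotoxicity in mice at 6 r.p.m. Compound given i.p. (30, 100, 300 mg/kg) in 0.5% methylcellulose; tested at 30 min and 4 h. Impairment is inability to keep equilibrium on the rod for a given time; scored as impaired/tested.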

Mus musculus [2] = test: Neurotoxicity in albino Carworth Farms No.1 mouse assessed as motor impairment at 100 mg/kg, ip after 0.5 hrs by rotarod test; format: toxicity, organism-based; design: dose 100 mg/kg, route intraperitoneal; conditions: in vivo; in short: as §1
Mus musculus [3] = test: Neurotoxicity in albino Carworth Farms No.1 mouse assessed as motor impairment at 300 mg/kg, ip after 0.5 hrs by rotarod test; format: toxicity, organism-based; design: dose 300 mg/kg, route intraperitoneal; conditions: in vivo; in short: as §1
Mus musculus [4] = test: Anticonvulsant activity in albino Carworth Farms No.1 mouse assessed as protection against subcutaneous metrazol-induced seizure at 30 mg/kg, ip after 0.5 hrs; format: functional, organism-based; design: dose 30 mg/kg
In short: (§2)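 Mouse scMET test. Compound given i.p. (30, 100 or 300 mg/kg) in 0.5% methylcellulose. Pentylenetetrazole 85 mg/kg (CD97) given s.c. at 0.5 or 4 h, then mice observed for 30 min. Protection is absence of clonic spasms; scored as protected/tested.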

Mus musculus [5] = test: Anticonvulsant activity in albino Carworth Farms No.1 mouse assessed as protection against subcutaneous metrazol-induced seizure at 30 mg/kg, ip after 4 hrs; format: functional, organism-based; design: dose 30 mg/kg; in short: as §2
Mus musculus [6] = test: Anticonvulsant activity in albino Carworth Farms No.1 mouse assessed as protection against subcutaneous metrazol-induced seizure at 100 mg/kg, ip after 0.5 hrs; format: functional, organism-based; design: dose 100 mg/kg; in short: as §2
Mus musculus [7] = test: Anticonvulsant activity in albino Carworth Farms No.1 mouse assessed as protection against subcutaneous metrazol-induced seizure at 100 mg/kg, ip after 4 hrs; format: functional, organism-based; design: dose 100 mg/kg; in short: as §2
Mus musculus [8] = test: Anticonvulsant activity in albino Carworth Farms No.1 mouse assessed as protection against subcutaneous metrazol-induced seizure at 300 mg/kg, ip after 0.5 hrs; format: functional, organism-based; design: dose 300 mg/kg; in short: as §2
Mus musculus [9] = test: Anticonvulsant activity in albino Carworth Farms No.1 mouse assessed as protection against subcutaneous metrazol-induced seizure at 300 mg/kg, ip after 4 hrs; format: functional, organism-based; design: dose 300 mg/kg; in short: as §2
Mus musculus [10] = test: Anticonvulsant activity in ip dosed albino Carworth Farms No.1 mouse assessed as protection against maximal electroshock-induced seizure after 0.25 hrs; format: functional; conditions: albino Carworth Farms No.1, ip
In short: (§3)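 Mouse quantification at the time of peak effect, compound given i.p. in 0.5% methylcellulose. Groups of at least eight mice received varied doses until at least two points fell between 100 and 0% response. ED50 (MES, scMET) and TD50 (rotorod) with 95% CI by probit analysis (Finney). PI = TD50/ED50 MES.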

Mus musculus [11] = test: Anticonvulsant activity in ip dosed albino Carworth Farms No.1 mouse assessed as protection against subcutaneous metrazol-induced seizure after 0.25 hrs; format: functional; conditions: albino Carworth Farms No.1, 0.25 h; in short: as §3
[12] = Neurotoxicity in ip dosed albino Carworth Farms No.1 mouse assessed as motor impairment after 0.25 hrs by rotarod test; format: toxicity, organism-based; conditions: Carworth Farms No.1 (albino), in vivo
In short: (§4)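 Mouse quantification at the time of peak effect, compound given i.p. in 0.5% methylcellulose. Groups of at least eight mice received varied doses until at least two points fell between 100 and 0% response. PI = TD50/ED50 MES.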

Mus musculus [13] = species on record: Mus musculus; test: Protective index, ratio of TD50 for albino Carworth Farms No.1 mouse to ED50 for albino Carworth Farms No.1 mouse by maximal electroshock-induced seizure test; format: functional; in short: as §4
Mus musculus [14] = test: Anticonvulsant activity in ip dosed albino Carworth Farms No.1 mouse assessed as time needs to show peak effect for protection against maximal electroshock-induced seizure; format: functional
Rattus norvegicus [15] = test: Toxicity in albino Sprague-Dawley rat pilocarpine-induced status epilepticus model assessed as change in body weight in protected rat at 600 mg/kg, ip measured after 24 hrs of time from first stage 3 seizures; format: organism-based; design: dose 600 mg/kg, route intraperitoneal; conditions: in vivo
In short: (§5)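 Pilocarpine-induced status prevention in male albino Sprague-Dawley rats (150–180 g). Compound given i.p. and followed by a pilocarpine challenge. Animals were sorted as protected or non-protected, and average body weight change (g) ± S.E.M. was recorded for each group.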

Rattus norvegicus [16] = test: Toxicity in albino Sprague-Dawley rat pilocarpine-induced status epilepticus model assessed as change in body weight in non-protected rat at 600 mg/kg, ip measured after 24 hrs of time from first stage 3 seizures; format: organism-based; design: dose 600 mg/kg, route intraperitoneal; conditions: in vivo; in short: as §5
Mus musculus [17] = test: Anticonvulsant activity in albino Carworth Farms No.1 mouse assessed as protection against maximal electroshock-induced seizure at 30 mg/kg, ip after 0.5 hrs; format: functional, organism-based; design: dose 30 mg/kg
In short: (§6)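 Mouse MES test with compound given i.p. (30, 100 or 300 mg/kg) in 0.5% methylcellulose; tested at 0.5 and 4 h. Corneal stimulus of 50 mA at 60 Hz for 0.2 s, electrodes primed with 0.5% butacaine in 0.9% NaCl. Protection is abolition of hindlimb tonic extension; scored as protected/tested.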

Mus musculus [18] = test: Anticonvulsant activity in albino Carworth Farms No.1 mouse assessed as protection against maximal electroshock-induced seizure at 30 mg/kg, ip after 4 hrs; format: functional, organism-based; design: dose 30 mg/kg; in short: as §6
Mus musculus [19] = test: Anticonvulsant activity in albino Carworth Farms No.1 mouse assessed as protection against maximal electroshock-induced seizure at 100 mg/kg, ip after 0.5 hrs; format: functional, organism-based; design: dose 100 mg/kg; in short: as §6
Mus musculus [20] = test: Anticonvulsant activity in albino Carworth Farms No.1 mouse assessed as protection against maximal electroshock-induced seizure at 100 mg/kg, ip after 4 hrs; format: functional, organism-based; design: dose 100 mg/kg; in short: as §6
Mus musculus [21] = test: Anticonvulsant activity in albino Carworth Farms No.1 mouse assessed as protection against maximal electroshock-induced seizure at 300 mg/kg, ip after 0.5 hrs; format: functional, organism-based; design: dose 300 mg/kg; in short: as §6
Mus musculus [22] = test: Anticonvulsant activity in albino Carworth Farms No.1 mouse assessed as protection against maximal electroshock-induced seizure at 300 mg/kg, ip after 4 hrs; format: functional, organism-based; design: dose 300 mg/kg; in short: as §6
Mus musculus [23] = test: Neurotoxicity in albino Carworth Farms No.1 mouse assessed as motor impairment at 30 mg/kg, ip after 4 hrs by rotarod test; format: toxicity, organism-based; design: dose 30 mg/kg, route intraperitoneal; conditions: in vivo; in short: as §1
Mus musculus [24] = test: Neurotoxicity in albino Carworth Farms No.1 mouse assessed as motor impairment at 300 mg/kg, ip after 4 hrs by rotarod test; format: toxicity, organism-based; design: dose 300 mg/kg, route intraperitoneal; conditions: in vivo; in short: as §1
Rattus norvegicus [25] = test: Anticonvulsant activity in albino Sprague-Dawley rat assessed as protection against pilocarpine-induced status epilepticus at 600 mg/kg, ip measured after time from first stage 3 seizures; format: functional, organism-based; design: dose 600 mg/kg
In short: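 Male albino Sprague-Dawley rats (150–180 g) given compound i.p., then a pilocarpine challenge dose immediately (0 min) or 30 min after treatment. Outcome scored as protection or no protection from epileptic seizures, reported as number protected/number tested.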

Mus musculus [26] = test: Anticonvulsant activity in albino Carworth Farms No.1 mouse assessed as protection against electric-current for 3 secs-induced seizure at 100 mg/kg, ip after 2 hrs by 6Hz minimal clonic seizure test; format: functional, organism-based; design: dose 100 mg/kg
In short: (§7)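 6 Hz psychomotor seizure test in mice. Compound given i.p. as a suspension in 0.5% methylcellulose. Corneal stimulation at 32 mA, 0.2-ms monopolar rectangular pulses at 6 Hz for 3 s, from a constant-current device. Tests run 0.25–4 h after dosing. A mouse counted as protected if it resumed normal exploratory behaviour within 10 s; scored as protected/tested.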

Mus musculus [27] = test: Anticonvulsant activity in albino Carworth Farms No.1 mouse assessed as protection against electric-current for 3 secs-induced seizure at 100 mg/kg, ip after 0.25 hrs by 6Hz minimal clonic seizure test; format: functional, organism-based; design: dose 100 mg/kg; in short: as §7
Mus musculus [28] = test: Anticonvulsant activity in albino Carworth Farms No.1 mouse assessed as protection against electric-current for 3 secs-induced seizure at 100 mg/kg, ip after 4 hrs by 6Hz minimal clonic seizure test; format: functional, organism-based; design: dose 100 mg/kg; in short: as §7
Mus musculus [29] = test: Neurotoxicity in albino Carworth Farms No.1 mouse assessed as motor impairment at 100 mg/kg, ip after 0.25 hrs by rotarod test; format: toxicity, organism-based; design: dose 100 mg/kg, route intraperitoneal; conditions: in vivo
In short: (§8)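 Rotorod neurotoxicity in mice (18–25 g) following i.p. dosing of a suspension in 0.5% methylcellulose in water, tested at intervals between 0.25 and 4 h. Impairment was scored as failure to keep equilibrium on a 6 r.p.m. rod, reported as number impaired/number tested.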

Mus musculus [30] = test: Neurotoxicity in albino Carworth Farms No.1 mouse assessed as motor impairment at 100 mg/kg, ip after 2 hrs by rotarod test; format: toxicity, organism-based; design: dose 100 mg/kg, route intraperitoneal; conditions: in vivo; in short: as §8
Mus musculus [31] = test: Neurotoxicity in albino Carworth Farms No.1 mouse assessed as motor impairment at 100 mg/kg, ip after 4 hrs by rotarod test; format: toxicity, organism-based; design: dose 100 mg/kg, route intraperitoneal; conditions: in vivo; in short: as §1
Mus musculus [32] = test: Anticonvulsant activity in ip dosed albino Carworth Farms No.1 mouse assessed as protection against electric-current for 3 secs-induced seizure after 0.25 hrs by 6Hz minimal clonic seizure test; format: functional; conditions: albino Carworth Farms No.1, ip
Mus musculus [33] = test: Anticonvulsant activity in ip dosed albino Carworth Farms No.1 mouse assessed as time needs to show peak effect for electric-current for 3 secs-induced seizure after 0.25 hrs by 6Hz minimal clonic seizure test; format: functional
[34] = Neurotoxicity in ip dosed albino Carworth Farms No.1 mouse assessed as motor impairment after 0.5 hrs by rotarod test; format: toxicity, organism-based; conditions: Carworth Farms No.1 (albino), in vivo
In short: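 Rotorod test in mice (18–25 g) dosed i.p. with compound suspended in 0.5% methylcellulose in water. Tested 30 min after dosing. Impairment was scored as inability to keep equilibrium on a 6 r.p.m. rod. TD50 came from groups of ≥8 mice at the time of peak effect, with 95% confidence intervals by probit analysis (Finney method).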

Mus musculus [35] = test: Neurotoxicity in albino Carworth Farms No.1 mouse assessed as motor impairment at 100 mg/kg, ip after 1 hr by rotarod test; format: toxicity, organism-based; design: dose 100 mg/kg, route intraperitoneal; conditions: in vivo; in short: as §8

Structure (SMILES)	Activity (Mus musculus [1])	Activity (Mus musculus [2])	Activity (Mus musculus [3])	Activity (Mus musculus [4])	Activity (Mus musculus [5])	Activity (Mus musculus [6])	Activity (Mus musculus [7])	Activity (Mus musculus [8])	Activity (Mus musculus [9])	Activity (Mus musculus [17])	Activity (Mus musculus [18])	Activity (Mus musculus [19])	Activity (Mus musculus [20])	Activity (Mus musculus [21])	Activity (Mus musculus [22])	Activity (Mus musculus [23])	Activity (Mus musculus [24])	other results
Cl.O=C1[C@H](c2ccccc2)N2CCC[C@H]2C(=O)N1CCc1ccccc1	Non-toxic	Non-toxic	Non-toxic	inactive	inactive	inactive	inactive	inactive	inactive	inactive	inactive	Active	inactive	Active	Active	Non-toxic	Non-toxic	ED50 (Mus musculus [10]): 80.6 mg/kg; ED50 (Mus musculus [11]): > 200 mg/kg; TD50 at 0.25 h [12]: 178 mg/kg; Ratio TD50/ED50 (Mus musculus [13]): 2.2; Time (Mus musculus [14]): 0.25 h; Activity (Rattus norvegicus [15]): -10 g; Activity (Rattus norvegicus [16]): -18.8 g; Activity (Rattus norvegicus [25]): inactive
CCOC(=O)CN1C(=O)[C@H](c2ccccc2)N2CCC[C@H]2C1=O	Non-toxic	Non-toxic	Toxic	inactive	inactive	inactive	inactive	inactive	inactive	inactive	inactive	Active	inactive	Active	Active	Non-toxic	Non-toxic	Activity (Mus musculus [26]): inactive; Activity (Mus musculus [27]): Active; Activity (Mus musculus [28]): inactive; Activity (Mus musculus [29]): Non-toxic; Activity (Mus musculus [30]): Non-toxic; Activity (Mus musculus [31]): Non-toxic; ED50 (Mus musculus [32]): 55.6 mg/kg; Time (Mus musculus [33]): 0.25 h; TD50 at 0.5 h [34]: 178 mg/kg; Activity (Mus musculus [35]): Non-toxic
